Measured values reported in article PMC10878326 (Cell chemical biology, 2023).

What was measured:
[1] = system: lipid droplets in uninfected HC-04 cells; assay: HCS LipidTOX lipid droplet staining in uninfected HC-04 cells; type: cell-based, human
[2] = system: P. berghei infected HepG2 cells; assay: Cell Painting morphological profile compared with landmark compound set; type: cell-based, human
P. berghei liver stages = assay: P. berghei luciferase liver stage assay; type: cell-based, Plasmodium berghei; conditions: IC50 used to set 1x and 2x treatment of HC-04 cells
[3] = system: P. berghei schizonts in HC-04 cells; assay: Confocal imaging of P. berghei infected HC-04 cells treated with compound; type: cell-based, Plasmodium berghei; conditions: HC-04, 1x and 2x IC50, 48 hpi
Outline: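 HC-04 cells were seeded at 16,000 cells/well on poly-L-lysine-coated chamber slides and pretreated 24 h with test compound, NR1D2 inhibitor or DMSO. They were then infected with P. berghei Luc sporozoites (MOI 1:1), with treatment kept to 48 hpi. Cells were fixed in 4% PFA, permeabilised with 0.1% Triton X-100 and blocked in 1% BSA. Staining: anti-UIS4 1:1000 overnight at 4 °C, anti-NR1D2 1:500, LipidTOX 1:500 and DAPI. Imaging was at 63x oil. Merozoites per schizont were counted. Two biological replicates; one-way ANOVA with Dunnett's test.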

NR1D2 = assay: Western blot of NR1D2 protein in uninfected HC-04 cells; type: cell-based, human; conditions: uninfected HC-04, 1x to 10x IC50, 48 hours
Outline: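 Uninfected HC-04 cells were exposed 48 h to varying concentrations of test compound or NR1D2 inhibitor, then lysed. Protein was measured by DC assay, resolved by SDS-PAGE and transferred to nitrocellulose. Blots were blocked 1 h in 5% blocker and probed with anti-NR1D2 at 1:1000. Levels were expressed relative to beta actin.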

NR1D2 transcript = assay: qPCR of NR1D2 transcript in treated HC-04 cells; type: cell-based, human; conditions: HC-04, post treatment 48h
Outline: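 HC-04 cells were treated 48 h with varying concentrations of test compound or NR1D2 inhibitor. Cells were harvested, RNA was extracted, and NR1D2 transcript was quantified by qPCR with gene-specific primers.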

[4] = system: P. berghei in NR1D2 knockdown lines; assay: Parasite development IC50 shift in NR1D2 shRNA knockdown cells; type: cell-based, Plasmodium berghei; conditions: stable shRNA knockdown, luciferase after 48 hours
[5] = system: P. falciparum asexual blood stages; conditions: cited from earlier work

O=C1C(O)=C([C@H]2CC[C@H](c3ccc(Cl)cc3)CC2)C(=O)c2ccccc21 [atovaquone]
HCS lipid tox staining intensities [1]: did not observe any significant changes

Cc1cccc2sc(C(=O)NCc3cccc(NS(N)(=O)=O)c3)c(Cl)c12 [MMV1452174]
morphological profile similarity / inferred host pathway [2]: potential modulator of the host S1P pathway
HCS lipid tox staining intensities [1]: did not observe any significant changes

N#CC(C(=O)c1cc(S(=O)(=O)N2CCc3ccccc3C2)ccc1Cl)c1ccccn1 (stereo not shown) [MMV1346624]
IC50 (P. berghei liver stages): 1.04 ± 0.73 µM
morphological profile similarity / inferred host pathway [2]: phenocopied treatment with tamoxifen, endoxifen and lichochalcone A
number of merozoites per schizont relative to DMSO [3]: significant reduction
parasite size relative to DMSO controls [3]: smaller
NR1D2 protein expression level (western blot) (NR1D2): dose dependent reduction
NR1D2 RNA expression levels (NR1D2 transcript): no significant changes
difference in IC50 in NR1D2 knockdown lines relative to wild type cells [4]: did not see any differences
activity against asexual blood stages [5]: little activity

Cc1cc(C(=O)Oc2ccccc2C(N)=O)c(C)n1Cc1ccco1 [MMV1088447]
IC50 (P. berghei liver stages): 1.05 ± 0.29 µM
morphological profile similarity / inferred host pathway [2]: phenocopied treatment with tamoxifen, endoxifen and lichochalcone A
number of merozoites per schizont relative to DMSO [3]: significant reduction
parasite size relative to DMSO controls [3]: smaller
NR1D2 protein expression level (western blot) (NR1D2): dose dependent reduction
NR1D2 RNA expression levels (NR1D2 transcript): no significant changes
difference in IC50 in NR1D2 knockdown lines relative to wild type cells [4]: did not see any differences
activity against asexual blood stages [5]: little activity

CC1(C)c2nc(-c3ccc(F)cc3)c(Nc3ccc(Cl)cc3)n2CCN1C(=O)CN [GNF179]
HCS lipid tox staining intensities [1]: did not observe any significant changes

CN1CCN(Cc2cc(CNC3(c4ccccc4F)CCCC3)ccc2O)CC1 [ARN5187, reference compound]
number of merozoites per schizont relative to DMSO [3]: lower number of merozoites per schizont
NR1D2 protein expression level (western blot) (NR1D2): no changes in protein expression levels
